Experimental data as given in ChEMBL document CHEMBL4425145, “Discovery of New Anti-Schistosomal Hits by Integration of QSAR-Based Virtual Screening and High Content Screening” (J Med Chem, 2016).
The source made the active and inactive calls. No cut-off for these calls is given here.

Assays:
Schistosoma mansoni [1] = assay: Antischistosomal activity against adult male Schistosoma mansoni BH assessed as inhibition of parasite motility at 20 to 100 uM after 48 to 72 hrs in absence of 0.01% triton X-100 by colloidal aggregation assay; type: functional, organism-based
In short: (§1)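 Perfused adult worms held singly in complete DMEM at 37 °C, 5% CO2. Incubated with compound at 20 and 100 μM, with or without Triton X-100 (0.01%). HCS motility measured at 48 and 72 h, and activity with detergent compared with activity without it.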

Schistosoma mansoni [2] = assay: Antischistosomal activity against Schistosoma mansoni BH schistosomula assessed as multiple vacuole appearance at 20 uM after 48 hrs by HCS microscopic analysis; type: functional, organism-based
In short: (§2)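 Cercariae vortexed at maximum speed for 5 min to shed tails and transform to schistosomula. Larvae resuspended in Medium 169 at 120 per well and held overnight under 5% CO2 before dosing. Exposed 48 h at 20 μM, vehicle DMSO 0.625%. Automated bright-field HCS imaging; Bayesian phenotype and motility scores adjusted to DMSO control wells on each plate.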

Schistosoma mansoni [3] = assay: Antischistosomal activity against Schistosoma mansoni BH schistosomula assessed as morphological changes at 20 uM after 48 hrs by HCS microscopic analysis; type: functional, organism-based; in short: as §2
Schistosoma mansoni [4] = assay: Antischistosomal activity against adult female Schistosoma mansoni BH assessed as inhibition of parasite motility at 20 to 100 uM after 48 to 72 hrs in absence of 0.01% triton X-100 by colloidal aggregation assay; type: functional, organism-based; in short: as §1
Papain = target: T1, Papain (Carica papaya, UniProt P00784); assay: Inhibition of papaya papain using Z-FR-AMC fluorogenic peptide substrate preincubated for 5 mins followed by substrate addition
T1 sequence (P00784 whole entry): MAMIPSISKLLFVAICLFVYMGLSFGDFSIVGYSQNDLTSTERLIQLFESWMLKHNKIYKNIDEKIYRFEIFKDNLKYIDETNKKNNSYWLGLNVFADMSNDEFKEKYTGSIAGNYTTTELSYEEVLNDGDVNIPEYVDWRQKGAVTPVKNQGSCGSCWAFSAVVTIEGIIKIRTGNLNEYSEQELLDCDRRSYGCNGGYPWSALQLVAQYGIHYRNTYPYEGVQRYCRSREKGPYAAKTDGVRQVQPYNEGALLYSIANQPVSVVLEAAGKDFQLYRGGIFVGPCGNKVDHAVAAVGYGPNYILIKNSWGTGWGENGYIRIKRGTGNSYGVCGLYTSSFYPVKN
In short: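 Papain (5 μg/mL) in 100 mM sodium acetate, pH 3.5, at 37 °C. Pre-incubated 5 min with compound at 20 and 100 μM, then reaction started with 50 μM Z-FR-AMC fluorogenic substrate. E-64 used as positive control.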

Schistosoma mansoni [5] = assay: Antischistosomal activity against adult male Schistosoma mansoni BH assessed as inhibition of parasite motility up to 72 hrs by HCS microscopic analysis; type: functional, organism-based
In short: (§3)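 Adult worms perfused from portal hepatic and mesenteric veins of Swiss mice 42–49 days after percutaneous infection with 150 ± 10 cercariae. Worms held singly in DMEM with 10% FCS and 2 mM L-glutamine overnight at 37 °C, 5% CO2. Exposed to 0.10–100 μM against 0.1% DMSO, imaged at 0, 24, 48 and 72 h. Motility from image-overlap AdjustedRandIndex; EC50 from dose-response curves.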

Schistosoma mansoni [6] = assay: Antischistosomal activity against Schistosoma mansoni BH schistosomula assessed as darkening of schistosomula at 20 uM after 48 hrs by HCS microscopic analysis; type: functional, organism-based; in short: as §2
Schistosoma mansoni [7] = assay: Antischistosomal activity against Schistosoma mansoni BH schistosomula assessed as inhibition of parasite motility at 20 uM after 48 hrs by HCS microscopic analysis; type: functional, organism-based; in short: as §2
Schistosoma mansoni [8] = assay: Antischistosomal activity against Schistosoma mansoni BH schistosomula assessed as inhibition of parasite motility after 48 hrs by HCS microscopic analysis; type: functional, organism-based
In short: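 Schistosomula obtained from cercariae by vortex tail shedding (5 min), held overnight in Medium 169 under 5% CO2 at 120 per well. Dosed at 0.31–20 μM against DMSO 0.625% for 48 h. Motility taken by automated bright-field imaging as average object displacement, adjusted to DMSO control wells. EC50 from a four-parameter logistic fit.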

Schistosoma mansoni [9] = assay: Antischistosomal activity against Schistosoma mansoni BH schistosomula assessed as rounding appearance of schistosomula at 20 uM after 48 hrs by HCS microscopic analysis; type: functional, organism-based; in short: as §2
[10] = Cytotoxicity against human WSS1 cells assessed as reduction in cell viability after 48 hrs by resazurin assay; type: cell-based
In short: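 Human kidney WSS-1 epithelial cells grown in DMEM (4.5 g/L glucose, 10% FBS, gentamicin) and seeded at 5×10^4 cells/mL. Dosed 20 h later at 0.2–400 μM for 48 h at 37 °C, 5% CO2. Resazurin (final 0.01 mg/mL) added 4 h before the end; resorufin fluorescence read at ex 560/em 590 nm. Viability taken relative to DMSO (0.2–0.8%); CC50 from a four-parameter logistic fit.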

Schistosoma mansoni [11] = assay: Antischistosomal activity against adult female Schistosoma mansoni BH assessed as inhibition of parasite motility at 20 to 100 uM after 48 to 72 hrs in presence of 0.01% triton X-100 by colloidal aggregation assay; type: functional, organism-based; in short: as §1
Schistosoma mansoni [12] = assay: Antischistosomal activity against adult female Schistosoma mansoni BH assessed as inhibition of parasite motility up to 72 hrs by HCS microscopic analysis; type: functional, organism-based; in short: as §3
Schistosoma mansoni [13] = assay: Antischistosomal activity against adult male Schistosoma mansoni BH assessed as inhibition of parasite motility at 20 to 100 uM after 48 to 72 hrs in presence of 0.01% triton X-100 by colloidal aggregation assay; type: functional, organism-based; in short: as §1
[14] = target: T2, Thioredoxin glutathione reductase (Schistosoma mansoni, UniProt Q962Y6); assay: Inhibition of Schistosoma mansoni TGR
T2 sequence (Q962Y6 whole entry): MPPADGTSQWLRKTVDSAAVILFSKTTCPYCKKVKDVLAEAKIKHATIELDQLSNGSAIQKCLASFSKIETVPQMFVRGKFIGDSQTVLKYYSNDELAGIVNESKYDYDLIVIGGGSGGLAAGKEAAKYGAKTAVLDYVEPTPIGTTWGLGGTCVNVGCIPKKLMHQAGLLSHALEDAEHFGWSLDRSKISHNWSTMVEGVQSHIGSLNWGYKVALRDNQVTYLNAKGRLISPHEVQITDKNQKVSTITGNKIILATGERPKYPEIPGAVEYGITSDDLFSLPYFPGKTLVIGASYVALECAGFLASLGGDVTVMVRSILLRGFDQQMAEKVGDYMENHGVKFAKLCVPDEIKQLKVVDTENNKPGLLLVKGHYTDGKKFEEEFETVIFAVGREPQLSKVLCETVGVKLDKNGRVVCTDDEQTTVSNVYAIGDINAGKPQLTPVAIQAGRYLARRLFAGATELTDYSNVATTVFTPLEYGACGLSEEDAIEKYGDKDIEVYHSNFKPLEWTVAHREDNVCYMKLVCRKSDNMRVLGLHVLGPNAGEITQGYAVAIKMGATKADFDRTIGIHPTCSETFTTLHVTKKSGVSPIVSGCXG

Schistosoma mansoni [15] = assay: Antischistosomal activity against adult male Schistosoma mansoni BH assessed as inhibition of parasite motility after 72 hrs by HCS microscopic analysis; type: functional, organism-based
In short: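 Adult worms perfused from portal hepatic and mesenteric veins of Swiss mice 42–49 days after percutaneous infection with 150 ± 10 cercariae; males placed singly in wells in DMEM with 10% fetal calf serum, 2 mM L-glutamine, penicillin and streptomycin; held overnight at 37 °C, 5% CO2. Exposed to 0.10–100 μM, DMSO 0.1% control. Image-based motility (overlap index) read at 72 h; EC50 from dose-response.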

## Cc1noc(/C=C/c2ccccn2)c1[N+](=O)[O-]
Schistosoma mansoni [1]
  inhibition: Active
Schistosoma mansoni [2]
  Activity: Active
Schistosoma mansoni [3]
  Activity: Active
Schistosoma mansoni [4]
  inhibition: Active
Papain
  IC50: > 100 µM
Schistosoma mansoni [5]
  EC50: 6.43 µM
Schistosoma mansoni [6]
  Activity: Active
Schistosoma mansoni [7]
  motility inhibition activity call: Active
Schistosoma mansoni [8]
  EC50: 3.23 µM
Schistosoma mansoni [9]
  Activity: Active
[10]
  CC50: 16.4 µM
Schistosoma mansoni [11]
  inhibition: Active
Schistosoma mansoni [12]
  EC50: 5.68 µM
Schistosoma mansoni [13]
  inhibition: Active

## O=C1CC(Sc2nnc[nH]2)C(=O)N1c1ccc(I)cc1 (stereo not drawn)
Schistosoma mansoni [3]
  Activity: Active
Papain
  IC50: > 100 µM
Schistosoma mansoni [5]
  EC50: 10.2 µM
Schistosoma mansoni [7]
  motility inhibition activity call: Active
Schistosoma mansoni [8]
  EC50: > 20 µM
[10]
  CC50: 133 µM
Schistosoma mansoni [12]
  EC50: 17.9 µM

## CC(=O)c1ccc(NCCC(=O)c2cccs2)cc1
Schistosoma mansoni [3]
  Activity: Active
Schistosoma mansoni [7]
  motility inhibition activity call: Active
Schistosoma mansoni [8]
  EC50: > 20 µM

## COc1ccc(C(=O)c2no[n+]([O-])c2C(=O)c2ccc(OC)cc2)cc1
[14]
  IC50: 0.1 µM

## O=C(C1CCCCC1)N1CC(=O)N2CCc3ccccc3C2C1 (stereo not drawn) [PRAZIQUANTEL]
Schistosoma mansoni [8]
  EC50: 1.9 µM
Schistosoma mansoni [15]
  EC50: 0.22 µM
[10]
  CC50: > 400 µM
Schistosoma mansoni [12]
  EC50: 0.64 µM

## O=C(CSc1ccccn1)Nc1nonc1[N+](=O)[O-]
[14]
  IC50: 7.08 µM

## O=S(=O)(Cc1ccccc1)c1nc2ccccc2s1
Schistosoma mansoni [1]
  inhibition: Active
Schistosoma mansoni [2]
  Activity: Active
Schistosoma mansoni [3]
  Activity: Active
Schistosoma mansoni [4]
  inhibition: Active
Papain
  IC50: > 100 µM
Schistosoma mansoni [5]
  EC50: 21.1 µM
Schistosoma mansoni [6]
  Activity: Active
Schistosoma mansoni [7]
  motility inhibition activity call: Active
Schistosoma mansoni [8]
  EC50: 2.62 µM
Schistosoma mansoni [9]
  Activity: Active
[10]
  CC50: 28.5 µM
Schistosoma mansoni [11]
  inhibition: Active
Schistosoma mansoni [12]
  EC50: 4.91 µM
Schistosoma mansoni [13]
  inhibition: Active

## N#Cc1cn(-c2ccccc2)nc1-c1ccco1
Schistosoma mansoni [3]
  Activity: Active
Schistosoma mansoni [7]
  motility inhibition activity call: Active
Schistosoma mansoni [8]
  EC50: > 20 µM

## COc1ccc(/C=C/[N+](=O)[O-])cc1OC
Schistosoma mansoni [1]
  inhibition: Active
Schistosoma mansoni [3]
  Activity: Active
Schistosoma mansoni [4]
  inhibition: Active
Papain
  IC50: > 100 µM
Schistosoma mansoni [5]
  EC50: 29.8 µM
Schistosoma mansoni [7]
  motility inhibition activity call: Active
Schistosoma mansoni [8]
  EC50: > 20 µM
[10]
  CC50: 17.5 µM
Schistosoma mansoni [11]
  inhibition: Active
Schistosoma mansoni [12]
  EC50: 5.77 µM
Schistosoma mansoni [13]
  inhibition: Active
